Reference: ChEMBL document CHEMBL1152579, “Substrate specificity effects of lipoxygenase products and inhibitors on soybean lipoxygenase-1” (Bioorg Med Chem, 2009)
Structures can show the parent of a compound that is named as a salt.

Legend:
[1] = biological target: T1, Seed linoleate 13S-lipoxygenase-1 (Glycine max) (UniProt P08170); assay: Mixed-type inhibition of soybean LO1 assessed as increase in arachidonic acid/linoleic acid ratio at 13 uM by substrate specificity assay
T1 sequence (whole entry): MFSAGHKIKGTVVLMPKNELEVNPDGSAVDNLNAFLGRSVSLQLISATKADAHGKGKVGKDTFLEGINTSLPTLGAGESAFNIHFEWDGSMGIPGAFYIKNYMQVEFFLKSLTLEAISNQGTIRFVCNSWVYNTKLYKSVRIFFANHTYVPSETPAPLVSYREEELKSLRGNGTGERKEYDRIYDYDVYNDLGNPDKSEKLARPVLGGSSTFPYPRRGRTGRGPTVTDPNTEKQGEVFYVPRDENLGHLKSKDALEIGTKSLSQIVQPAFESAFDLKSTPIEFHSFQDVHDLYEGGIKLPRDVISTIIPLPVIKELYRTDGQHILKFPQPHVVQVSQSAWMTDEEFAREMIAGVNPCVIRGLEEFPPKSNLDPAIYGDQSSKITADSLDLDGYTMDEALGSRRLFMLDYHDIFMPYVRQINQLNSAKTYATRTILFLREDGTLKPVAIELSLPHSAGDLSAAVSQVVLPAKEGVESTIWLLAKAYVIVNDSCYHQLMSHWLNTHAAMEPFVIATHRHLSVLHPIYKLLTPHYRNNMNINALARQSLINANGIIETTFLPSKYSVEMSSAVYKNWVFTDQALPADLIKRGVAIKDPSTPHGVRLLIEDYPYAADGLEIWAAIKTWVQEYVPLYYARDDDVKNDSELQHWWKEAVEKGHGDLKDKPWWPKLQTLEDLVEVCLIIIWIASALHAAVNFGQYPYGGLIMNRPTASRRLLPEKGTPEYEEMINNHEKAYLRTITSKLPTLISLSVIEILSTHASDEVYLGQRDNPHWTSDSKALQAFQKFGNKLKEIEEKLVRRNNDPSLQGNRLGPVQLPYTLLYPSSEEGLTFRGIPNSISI

[2] = biological target: T2, Seed linoleate 13S-lipoxygenase-1 (Glycine max, UniProt P08170); assay: Binding affinity to allosteric site of soybean LO1
T2 sequence (P08170 whole entry): T1 sequence (whole entry)

[3] = biological target: T1, Seed linoleate 13S-lipoxygenase-1 (Glycine max); assay: Inhibition of soybean LO1 assessed as increase in non-endogenous arachidonic acid/linoleic acid maximal ratio by substrate specificity assay
Method in brief: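 Inhibitor titrated into competitive substrate-capture reactions: sLO-1 with 1:1 AA:LA at 1 μM total substrate, 100 mM borate pH 9.2, 22 °C. Product ratio was measured by HPLC at each concentration. The change in (kcat/KM)AA/(kcat/KM)LA ratio was plotted against inhibitor concentration and fit to a saturation curve, giving the maximal ratio at saturation.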

[4] = biological target: T1, Seed linoleate 13S-lipoxygenase-1 (Glycine max); assay: Mixed-type inhibition of soybean LO1 assessed as increase in arachidonic acid/linoleic acid ratio at 65 uM by substrate specificity assay
[5] = biological target: T1, Seed linoleate 13S-lipoxygenase-1 (Glycine max); assay: Mixed-type inhibition of soybean LO1 assessed as increase in arachidonic acid/linoleic acid ratio at 30 uM by substrate specificity assay
[6] = biological target: T1, Seed linoleate 13S-lipoxygenase-1 (Glycine max); assay: Allosteric inhibition of soybean LO1 assessed as increase in arachidonic acid/linoleic acid ratio at 10 uM by substrate specificity assay
[7] = biological target: T1, Seed linoleate 13S-lipoxygenase-1 (Glycine max); assay: Allosteric inhibition of soybean LO1 assessed as increase in arachidonic acid/linoleic acid ratio at 1 uM by substrate specificity assay
[8] = biological target: T2, Seed linoleate 13S-lipoxygenase-1; assay: Binding affinity to soybean LO1
[9] = biological target: T1, Seed linoleate 13S-lipoxygenase-1 (Glycine max); assay: Allosteric inhibition of soybean LO1 assessed as increase in arachidonic acid/linoleic acid ratio at 1 uM by substrate specificity assay
[10] = biological target: T1, Seed linoleate 13S-lipoxygenase-1 (Glycine max); assay: Allosteric inhibition of soybean LO1 assessed as increase in arachidonic acid/linoleic acid ratio at 0.5 uM by substrate specificity assay
[11] = biological target: T1, Seed linoleate 13S-lipoxygenase-1 (Glycine max); assay: Competitive inhibition of soybean LO1 assessed as increase in arachidonic acid/linoleic acid ratio at 5 uM by substrate specificity assay
[12] = biological target: T1, Seed linoleate 13S-lipoxygenase-1 (Glycine max); assay: Allosteric inhibition of soybean LO1 assessed as increase in arachidonic acid/linoleic acid ratio at 5 uM by substrate specificity assay

Ratio [1] | Ki [2] | Ratio [3] | Ratio [4] | Ratio [5] | Ratio [6] | Ratio [7] | Ki [8] | Ratio [9] | Ratio [10] | Ratio [11] | Ratio [12] | Structure (SMILES)
2.3 | 140 µM | 7.4 | 4 | 3 | – | – | – | – | – | – | – | CCCCCC/C=C\CCCCCCCCOS(=O)(=O)O
– | – | 5.4 | – | – | 4.8 | 3.2 | 0.7 µM | 3.2 | 2.5 | 4.7 | 4.8 | CCCCCCCC/C=C\CCCCCCCCOS(=O)(=O)O [OLEYL SULFATE]
